The values that follow come from PubChem BioAssay.

Assay [1] in a line: inhibitors of TNFa-induced NFkB p65 translocation, primary screen, imaging, HUVEC, MLSMR starter and 10KST1 sets (AID 438;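 active = inhibition above 20% together with a positive visual image hit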;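 also: compound added about 3h40 before a 20 min TNFalpha stimulation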;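 as to inhibition: signal is the nuclear over cytoplasmic p65 intensity ratio per well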). The settings on record: HUVEC TNFa-induced p65 nuclear translocation; cell count: measured here: nuclei count (cytotoxicity indicator), at 2.08 µM; inhibition: at 2 µM, stronger effect = higher value, 0% TNFa-plus-vehicle, 100% no-TNFa wells.
A short description of assay [2]: endothelial E-selectin expression blockers – imaging, HUVEC, immunofluorescence, MLSMR starter and 10KST1 sets, primary screen (AID 487;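 active = visually confirmed hit in the image check and inhibition above 20%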;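 as to inhibition: signal is fraction of cell area covered by stained E-selectin grains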;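 as to nuclei count: 100% = median nuclei count of all wells on the same plate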). The settings on record: HUVEC TNFalpha-induced E-selectin immunofluorescence imaging, at 2 µM; inhibition: stronger effect = higher value; nuclei count: measured here: cell number, toxicity.
The nature of assay [3]: Primary imaging screen for DUSP6 inhibitors that restore phospho-Erk in transfected HeLa cells, chemical complementation (AID 609;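 active = compounds giving at least 50% inhibition in the cell-based MKP-3 phosphatase rescue imaging test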;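 as to inhibition: phospho-Erk level distribution per well compared with pooled transfected vehicle control wells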). To be noted: HeLa MKP-3 transfected, phospho-Erk imaging KS statistic, at 10 µM, cells stimulated with TPA for 15 min.
Assay [4] concerns the target Dual specificity protein phosphatase 6 (Homo sapiens) (UniProt Q16828). The assay is described as above. To be noted: HeLa MKP-3 transfected, phospho-Erk imaging KS statistic; at 10 µM; stronger effect = higher value; cells stimulated with TPA for 15 min.
Assay [5] has as its target Voltage-gated potassium channel subunit beta-2 (Rattus norvegicus) (UniProt P62483). Kind of assay: inhibitors of rat Kvbeta2 reductase activity – biochemical, NADPH fluorescence, primary screen (AID 622;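 active = fluorescence slope higher than the sample average by over 3 SD, cut at about -0.22 in these data, passing the limit was not always enough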;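 also: slope of raw intensity against log time taken from 70 to 1610 s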). The settings on record: recombinant KvBeta, 4-cyanobenzaldehyde reduction, at 10 µM, stronger effect = higher value.
The target is the same in assay [6]. Put plainly: enhancers of rat Kvbeta2 NADPH turnover – biochemical, NADPH fluorescence, primary screen (AID 623;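 active = NADPH fluorescence slope more negative than the mean of all samples by about 3 SD, 99.7% confidence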;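 also: fluorescence intensity change per second fitted from 20 to 320 s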). To be noted: Recombinant KvBeta, NADPH fluorescence decrease slope, 10 min; at 10 µM; stronger effect = lower value.
For assay [7], the target named is Alpha-2C adrenergic receptor (Homo sapiens) (UniProt P18825). Put plainly: compounds altering alpha2C-coupled GIRK flux – cell-based, HEK293 alpha2C/GIRK1/2, thallium flux, primary screen (AID 624;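 active = fluorescence slope after compound addition differing from the mean of all screened samples at 99.7% confidence, in either direction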;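 also: slope of fluorescence ratio to pre-addition baseline per second over 15 to 24 s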). To be noted: thallium flux BTC fluorescence, at 10 µM, actives lie on both sides.
Alpha-2C adrenergic receptor (Homo sapiens), sequence (P18825 whole entry, looked up): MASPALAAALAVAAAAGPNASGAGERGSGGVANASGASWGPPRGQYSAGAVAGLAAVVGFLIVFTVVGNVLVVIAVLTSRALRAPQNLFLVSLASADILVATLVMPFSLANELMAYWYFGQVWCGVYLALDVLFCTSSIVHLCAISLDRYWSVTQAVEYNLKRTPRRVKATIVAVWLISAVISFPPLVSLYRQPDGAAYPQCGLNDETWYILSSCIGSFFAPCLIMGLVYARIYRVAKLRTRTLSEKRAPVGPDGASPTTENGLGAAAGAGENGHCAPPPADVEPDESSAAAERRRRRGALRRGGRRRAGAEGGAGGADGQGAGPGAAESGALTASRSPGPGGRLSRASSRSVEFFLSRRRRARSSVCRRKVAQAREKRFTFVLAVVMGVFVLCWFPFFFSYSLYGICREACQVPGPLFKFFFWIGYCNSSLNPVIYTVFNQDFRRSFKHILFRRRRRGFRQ
A short description of assay [8]: inhibitors of larval lipid processing in zebrafish, primary screen, whole organism, PED6 fluorescence, gall bladder and intestine (AID 686;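 active = a full or partial loss of lipid-probe fluorescence in the fish gall bladder, intestine or both, judged by eye; inactive = no fluorescence loss, or compound toxic to the fish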;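 also: larvae 5 to 7 days old with five fish per well; signal comes from phospholipase A2 cleavage of quenched PED6 carried via bile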). The settings on record: Zebrafish larvae PED6 lipid processing, fluorescence scoring; screened at 20 µM (by protocol). In short, it runs like this: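 Incubation: overnight exposure of larvae to compound plus PED6 / Test system: live zebrafish larvae aged 5-7 days, whole organism / Amount: 5 larvae per well / Read-out basis: visual per-well fluorescence inhibition score / Signal: visual fluorescence microscopy scoring of gall bladder, gut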

A short description of assay [9]: loss of swimming-algae plug formation – whole organism, Chlamydomonas reinhardtii, WT vs cilia-less mutant, absorbance, 96-well, primary screen (AID 463189).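 Also: 0% = wild type cc124 cells in DMSO and 100% = ciliumless bld1 mutant cells.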 The settings on record: Chlamydomonas reinhardtii gravitaxis, OD600 absorbance, 2 days; at 10 µM; stronger effect = higher value.
Where [10] appears, read: measured here: cell density z-score.
The mark [11] stands for this setting: measured here: nuclear c-Myc green intensity z-score.
[12] abbreviates: measured here: nuclear pErk red intensity z-score, stronger effect = higher value.

Calls of active or inactive are those of the source.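 The calls were made as follows, unless noted: active = inhibition at or above 50% relative to wild type and mutant plate controls; inactive = inhibition below 50%.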

Voltage-gated potassium channel subunit beta-2 (Rattus norvegicus), sequence (P62483 whole entry, looked up): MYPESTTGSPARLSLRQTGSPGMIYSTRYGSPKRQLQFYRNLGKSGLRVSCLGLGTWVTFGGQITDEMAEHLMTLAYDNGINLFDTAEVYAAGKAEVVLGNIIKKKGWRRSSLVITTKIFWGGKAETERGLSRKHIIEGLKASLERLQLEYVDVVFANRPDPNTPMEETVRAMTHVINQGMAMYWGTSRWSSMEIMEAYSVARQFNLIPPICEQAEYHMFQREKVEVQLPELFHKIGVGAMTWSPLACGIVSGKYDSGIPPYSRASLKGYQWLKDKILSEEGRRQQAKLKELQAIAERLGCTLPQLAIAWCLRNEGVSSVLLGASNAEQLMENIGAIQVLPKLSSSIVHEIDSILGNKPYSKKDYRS
Dual specificity protein phosphatase 6 (Homo sapiens), sequence (Q16828 whole entry, looked up): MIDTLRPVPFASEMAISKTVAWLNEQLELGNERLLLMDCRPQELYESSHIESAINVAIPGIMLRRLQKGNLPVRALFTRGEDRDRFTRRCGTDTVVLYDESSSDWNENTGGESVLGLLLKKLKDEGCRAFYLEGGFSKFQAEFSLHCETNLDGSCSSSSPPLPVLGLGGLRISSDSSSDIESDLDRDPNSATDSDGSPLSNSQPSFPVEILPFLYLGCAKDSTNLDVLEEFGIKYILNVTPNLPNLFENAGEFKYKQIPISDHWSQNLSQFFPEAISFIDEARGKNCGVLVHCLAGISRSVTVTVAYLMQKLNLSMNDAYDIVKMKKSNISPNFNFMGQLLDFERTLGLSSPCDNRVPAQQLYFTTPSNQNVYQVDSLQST

One may read the inhibition as the relative decrease from the control value, in per cent. For the molecule `C=CCN(C(=O)CCC(=O)O)C1CC(=O)N(c2ccc(OCCC)cc2)C1=O` (stereo not given), in assay [1], the cell count stood at 454. For the same molecule, the inhibition was -10.8% (inactive) in assay [1], -213% (inactive) in assay [2], -2.29% (inactive) in assay [4] and 6.01% (inactive) in assay [9]. The molecule also displayed a nuclei count in assay [2] of 223%. The z-score in assay [3] (setting [10]) is 0.015; in [3] (setting [11]) it was -1.26; in [3] (setting [12]) it was -0.0284. In addition, in [5], the fluorescence slope was -0.384 (inactive). Also, the NADPH fluorescence slope in [6] is -2.5e-05 (inactive). In [7], the slope is 0.00464 (inactive). Besides, the outcome in assay [8] was inactive.
Turning to `COC(=O)c1ccc(C2C(C(=O)c3cc4ccccc4o3)=C(O)C(=O)N2CCCN(C)C)cc1` (stereo not given), the cell count in [1] came out at 423. Further, the inhibition in assay [1] was -8.1% (inactive); in [2] it was -11.6% (inactive); in assay [4] it was -6.48% (inactive); in assay [9], -1.14% (inactive). Further, the nuclei count in [2] is 167%. The z-score in assay [3] (setting [10]) is 0.389; in [3] (setting [11]), 1.47; in assay [3] (setting [12]), 0.581. Further, in assay [5], the fluorescence slope was -0.405 (inactive). Moreover, in assay [6], the NADPH fluorescence slope is -7.3e-05 (inactive). Also, the slope in assay [7] was 0.00626 (inactive). For the same molecule, the molecule was called inactive in assay [8].
Turning to `COCCCNC(=O)C(C#N)c1nc2ccccc2nc1N1CCN(Cc2ccccc2)CC1` (stereo not given), in assay [1], the cell count came out at 630. The inhibition in assay [1] was -5.8% (inactive); in assay [2] it was -33.3% (inactive); in [4], -8.27% (inactive); in assay [9], 33.7% (inactive). This molecule also returned a nuclei count in [2] of 156%. Moreover, the values for the z-score in assay [3] (setting [10]), in [3] (setting [11]) and in assay [3] (setting [12]) were -0.882, -0.494 and -0.556, respectively. The fluorescence slope in assay [5] is -0.472 (inactive). In addition, the NADPH fluorescence slope in [6] was -0.00034 (inactive). Besides, the slope in assay [7] was 0.00118 (inactive). Moreover, the outcome in [8] was inactive.
In the case of `Cc1ccc(SCc2c(C#N)c3ccccc3n2C)cc1`, the cell count in assay [1] was 288. Also, the inhibition in assay [1] is -2.4% (inactive); in [2], -79.2% (inactive); in [4], 12.3% (inactive); in [9], 16.9% (inactive). Moreover, in [2], the nuclei count is 129%. For the same molecule, the z-score is -1.74 in assay [3] (setting [10]), 2.02 in [3] (setting [11]) and 0.448 in assay [3] (setting [12]). Besides, the fluorescence slope in assay [5] is -0.445 (inactive). The NADPH fluorescence slope in [6] was -0.000146 (inactive). Besides, the slope in assay [7] was 0.00992 (active). In assay [8], the result was inactive.
In the case of `CN1CCN(CCC(=O)N2c3ccccc3Sc3ccc(Cl)cc32)CC1`, the cell count in assay [1] was 450. Further, the inhibition in assay [1] is -3.2% (inactive); in [2], -122% (inactive); in assay [4], 0.671% (inactive); in assay [9] it was 15.9% (inactive). The molecule also had a nuclei count in assay [2] of 176%. For the same molecule, the z-score in assay [3] (setting [10]) is 0.831; in [3] (setting [11]), 0.747; in assay [3] (setting [12]), -0.386. For the same molecule, in assay [5], the fluorescence slope is -0.432 (inactive). In [6], the NADPH fluorescence slope was -5.3e-05 (inactive). Moreover, the slope in assay [7] is 0.00551 (inactive). In addition, the molecule was classed as inactive in assay [8].
Take `Cc1cc(C)cc(-n2c3nc4ccccc4nc3c3c(=O)n(Cc4ccco4)cnc32)c1`: in assay [1], the cell count was determined as 319. The inhibition is -15.5% (inactive) in [1], -94.4% (inactive) in [2], 3.5% (inactive) in [4] and -2.54% (inactive) in assay [9]. Moreover, in assay [2], the nuclei count was 134%. The results for the z-score in assay [3] (setting [10]), in assay [3] (setting [11]) and in assay [3] (setting [12]) were 0.126, -0.244 and -0.872, respectively. Moreover, the fluorescence slope in assay [5] was -0.396 (inactive). Also, in [6], the NADPH fluorescence slope was -0.000101 (inactive). Besides, in assay [7], the slope was 0.0051 (inactive). Moreover, the call in assay [8] was inactive.
`COCCOCCOCCC(=O)NC1CC2CCC1(C)C2(C)C` (stereo not given): the cell count in assay [1] stood at 580. In addition, the inhibition in assay [1] is -10.5% (inactive); in [2], 32.9% (inactive); in assay [4] it was 6.51% (inactive); in assay [9] it was 13.6% (inactive). The molecule also returned a nuclei count in [2] of 158%. The z-score in assay [3] (setting [10]) was 0.451; in assay [3] (setting [11]), -0.414; in [3] (setting [12]), -0.476. In addition, in assay [5], the fluorescence slope is -0.459 (inactive). Besides, the NADPH fluorescence slope in assay [6] is -1.1e-05 (inactive). For the same molecule, the slope in assay [7] is 0.00758 (inactive). In assay [8], the molecule was classed as inactive.
For `CCOC(=O)CCCCC(=O)NC(CO)C(=O)NC` (stereo not given), in assay [1], the cell count turned out to be 573. In addition, the inhibition in [1] was -3.8% (inactive); in [2], -97.8% (inactive); in assay [4], 22.1% (inactive); in assay [9] it was -2.9% (inactive). The nuclei count in assay [2] amounted to 204%. In addition, the figures for the z-score in assay [3] (setting [10]), in assay [3] (setting [11]) and in [3] (setting [12]) were -1.05, 1.41 and -0.705, respectively. Moreover, the fluorescence slope in assay [5] was -0.374 (inactive). Further, the NADPH fluorescence slope in assay [6] was -2.1e-05 (inactive). For the same molecule, the slope in [7] was 0.00506 (inactive). Moreover, in assay [8], the result was inactive.
Regarding `CN=C1c2c(-c3ccccc3)c3cc(OC)ccc3n2CCN1C`, the cell count in assay [1] turned out to be 531. Besides, the inhibition in assay [1] was -21.3% (inactive); in assay [2], -137% (inactive); in assay [4] it was -2.47% (inactive); in [9] it was 2.56% (inactive). Besides, in assay [2], the nuclei count was 145%. In addition, the z-score was 0.562 in [3] (setting [10]), 0.295 in assay [3] (setting [11]) and -0.655 in [3] (setting [12]). Besides, in [5], the fluorescence slope was -0.118 (active). The NADPH fluorescence slope in assay [6] is -9.2e-06 (inactive). Also, the slope in assay [7] was 0.00488 (inactive). Besides, the molecule was called inactive in assay [8].
For `Cc1ccc2cc(CN(C(=O)c3ccco3)c3ccccc3C)c(=O)[nH]c2c1`, in assay [1], the cell count is 334. Further, the inhibition in [1] was 8.3% (inactive); in assay [2] it was -73.2% (inactive); in [4], 17.5% (inactive); in assay [9], 32.2% (inactive). The nuclei count in assay [2] amounted to 116%. Besides, the results for the z-score in [3] (setting [10]), in [3] (setting [11]) and in [3] (setting [12]) were 1.77, -1.81 and -0.15, respectively. Moreover, the fluorescence slope in [5] was -0.477 (inactive). For the same molecule, the NADPH fluorescence slope in [6] was 1.8e-05 (inactive). Further, the slope in [7] was 0.00844 (inactive).
With `COc1ccc(C(CC(=O)N2CCOCC2)C(C)C)cc1` (stereo not given), in [1], the cell count was 486. For the same molecule, the inhibition in assay [1] was 10.6% (inactive); in [2], -31.9% (inactive); in [4] it was -5.26% (inactive); in assay [9] it was 19.8% (inactive). The molecule also displayed a nuclei count in assay [2] of 97.9%. The z-score in [3] (setting [10]) was -1.63; in assay [3] (setting [11]), 1.26; in assay [3] (setting [12]), -0.603. In [5], the fluorescence slope was -0.476 (inactive). The NADPH fluorescence slope in assay [6] is -7e-06 (inactive). Besides, the slope in assay [7] is 0.00515 (inactive). In addition, the molecule was called inactive in [8].
As for `CCOc1cccc(-c2nnc3sc(-c4cccs4)nn23)c1`, in assay [1], the cell count turned out to be 464. The inhibition in [1] is -0.1% (inactive); in [2] it was -85.6% (inactive); in assay [4] it was -2.47% (inactive); in assay [9], 18.9% (inactive). In assay [2], this molecule returned a nuclei count of 99.8%. Moreover, the z-score is -0.8 in assay [3] (setting [10]), 1.1 in assay [3] (setting [11]) and 0.15 in assay [3] (setting [12]). Also, the fluorescence slope in [5] is -0.456 (inactive). Moreover, the NADPH fluorescence slope in [6] is -6.5e-05 (inactive). Also, the slope in assay [7] was 0.00982 (inactive). Moreover, the result in assay [8] was inactive.
